Laboratory results published in ChEMBL document CHEMBL4406821, “Novel dual inhibitors targeting CDK4 and VEGFR2 synergistically suppressed cancer progression and angiogenesis” (Eur J Med Chem, 2019).
Activity calls are given as the source filed them.

How the values were obtained:
HeLa [1] = test: Inhibition of colony formation in human HeLa cells at 80 nM incubated for 5 days by crystal violet staining based light microscopy; assay type: functional, cell-based
Outline: (§1)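 4 × 10^3 cells per well were cultured with graded concentrations for 5 days. Cells were then fixed with 20% methanol, stained with 0.5% crystal violet and photographed by light microscopy.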

[2] = Toxicity in NOD/SCID BALB/c mouse xenografted with human SiHa cells assessed as body weight at 40 mg/kg, po administered for 21 days; assay type: organism-based; settings: in vivo, 504 h
Outline: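 Female NOD/SCID Balb/c mice, 6–8 weeks, implanted subcutaneously in right flank with 2×10^6 SiHa cells in 100 µL medium. At 100 mm³ tumors, randomized (5 mice/group) to daily oral gavage. Body weight monitored every 3 days; study ended day 21.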

T47D [3] = test: Induction of apoptosis in human T47D cells assessed as decrease in Bcl2 expression at 40 nM incubated for 48 hrs by Western blot analysis; assay type: functional, cell-based
Outline: (§2)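 Cancer cells were exposed to graded concentrations for 48 h, washed three times in PBS and lysed in RIPA buffer. Immunoblots were probed with anti-Rb, anti-phospho-Rb, anti-Ki67 and anti-Bcl-2, each at 1:1000. β-actin served as loading control.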

HeLa [4] = test: Antiproliferative activity against human HeLa cells assessed as reduction in cell viability measured after 72 hrs by CCK8 assay; assay type: functional, cell-based
Outline: (§3)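 Cells were seeded at 3×10³ cells/well and exposed to a range of concentrations or vehicle for 72 h. Viability was read by CCK-8 at 450 nm, with DMSO as blank and five replicates per sample. IC50 was calculated from the dose-response.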

SiHa [5] = test: Antitumor activity against human SiHa cells xenografted in NOD/SCID BALB/c mouse assessed as tumor growth inhibition at 40 mg/kg, po administered for 21 days; assay type: functional, organism-based
T47D [6] = test: Inhibition of colony formation in human T47D cells at 40 nM incubated for 5 days by crystal violet staining based light microscopy; assay type: functional, cell-based
Outline: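 MDA-MB-231, T-47D, SiHa and HeLa cells seeded at 4×10^3/well and cultured with varying concentrations of drug or vehicle for 5 days. Fixed in 20% methanol, stained with 0.5% crystal violet, photographed under light microscopy. DMEM (T-47D) with 10% FBS, 37°C, 5% CO2.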

SiHa [7] = test: Antitumor activity against human SiHa cells xenografted in NOD/SCID BALB/c mouse assessed as reduction in Ki67 expression at 40 mg/kg, po measured after 21 days by hematoxylin and eosin staining based immunohistochemistry; assay type: functional, organism-based
Outline: (§4)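 Female NOD/SCID Balb/c mice, 6–8 weeks old, received 2×10^6 SiHa cells subcutaneously in the right flank. Once tumors reached 100 mm³, mice were randomized, 5 per group, and gavaged once daily for 21 days. Formalin-fixed, paraffin-embedded tumor sections were stained with Ki67 or CD31 antibody (1:100, 4 °C overnight), then biotin secondary and ABC-peroxidase/DAB, with hematoxylin counterstain.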

SiHa [8] = test: Induction of apoptosis in human SiHa cells at 40 nM incubated for 48 hrs by annexin V FITC and propidium iodide staining based flow cytometry; assay type: functional, cell-based
Outline: (§5)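 Annexin V-FITC/PI double staining with flow-cytometric readout. MDA-MB-231, T-47D, SiHa and HeLa cells were treated with graded concentrations for 48 h. MDA-MB-231 and T-47D were grown in DMEM and SiHa in 1640 medium, each with 10% FBS and 1% penicillin/streptomycin at 37°C under 5% CO2. Early- and late-stage apoptotic fractions were scored.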

SiHa [9] = test: Antiproliferative activity against human SiHa cells assessed as reduction in cell viability measured after 72 hrs by CCK8 assay; assay type: functional, cell-based; outline: as §3
HeLa [10] = test: Induction of cell cycle arrest in human HeLa cells assessed as accumulation in G0/G1 phase at 80 nM incubated for 36 hrs by propidium iodide staining based flow cytometry; assay type: functional
Outline: (§6)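 Cells were treated with graded concentrations for 36 h, then fixed overnight in 70% ice-cold ethanol at 4°C and resuspended in PBS. Staining used 50 µg/ml PI plus 5 µg/ml RNase at 37°C for 30 min. DNA content was analysed by FACS to give G0/G1, S and G2/M fractions.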

SiHa [11] = test: Induction of cell cycle arrest in human SiHa cells assessed as accumulation in G0/G1 phase at 80 nM incubated for 36 hrs by propidium iodide staining based flow cytometry; assay type: functional; outline: as §6
HeLa [12] = test: Induction of apoptosis in human HeLa cells assessed as decrease in Bcl2 expression at 80 nM incubated for 48 hrs by Western blot analysis; assay type: functional, cell-based
Outline: (§7)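 Cells were treated for 48 h, washed three times with PBS, and lysed in RIPA buffer. Immunoblots used anti-Rb, anti-phospho-Rb, anti-Ki67 and anti-Bcl-2 (each 1:1000), with β-actin as loading control.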

HUVEC [13] = test: Antiproliferative activity against HUVEC cells assessed as reduction in cell viability measured after 72 hrs by CCK8 assay; assay type: functional, cell-based; settings: Homo sapiens; outline: as §3
T47D [14] = test: Antiproliferative activity against human T47D cells assessed as reduction in cell viability at 40 nM incubated for 48 hrs by EdU staining based laser scanning confocal microscopy; assay type: functional
Outline: (§8)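 Cells, 5×10^4, were seeded in 24-well plates and treated for 48 h. They were then labeled using an EdU Apollo 488 imaging kit with Hoechst 33342 nuclear stain and imaged by laser scanning confocal microscopy. Percent EdU-positive cells = EdU-positive/Hoechst-stained × 100%.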

T47D [15] = test: Antiproliferative activity against human T47D cells assessed as reduction in cell viability measured after 72 hrs by CCK8 assay; assay type: functional, cell-based; outline: as §3
SiHa [16] = test: Antiproliferative activity against human SiHa cells assessed as reduction in cell viability at 80 nM incubated for 48 hrs by EdU staining based laser scanning confocal microscopy; assay type: functional; outline: as §8
T47D [17] = test: Induction of apoptosis in human T47D cells at 40 nM incubated for 48 hrs by annexin V FITC and propidium iodide staining based flow cytometry; assay type: functional, cell-based; outline: as §5
MDA-MB-231 [18] = test: Inhibition of colony formation in human MDA-MB-231 cells at 40 nM incubated for 5 days by crystal violet staining based light microscopy; assay type: functional, cell-based; outline: as §1
MDA-MB-231 [19] = test: Antiproliferative activity against human MDA-MB-231 cells at 40 nM assessed as reduction in cell viability incubated for 48 hrs by EdU staining based laser scanning confocal microscopy; assay type: functional; outline: as §8
T47D [20] = test: Induction of cell cycle arrest in human T47D cells assessed as accumulation in G0/G1 phase at 40 nM incubated for 36 hrs by propidium iodide staining based flow cytometry; assay type: functional; outline: as §6
MDA-MB-231 [21] = test: Antiproliferative activity against human MDA-MB-231 cells assessed as reduction in cell viability measured after 72 hrs by CCK8 assay; assay type: functional, cell-based; settings: MDA-MB-231, 72 h; outline: as §3
MDA-MB-231 [22] = test: Induction of cell cycle arrest in human MDA-MB-231 cells assessed as accumulation in G0/G1 phase at 40 nM incubated for 36 hrs by propidium iodide staining based flow cytometry; assay type: functional; outline: as §6
HeLa [23] = test: Antiproliferative activity against human HeLa cells assessed as reduction in cell viability at 80 nM incubated for 48 hrs by EdU staining based laser scanning confocal microscopy; assay type: functional; outline: as §8
MDA-MB-231 [24] = test: Induction of apoptosis in human MDA-MB-231 cells at 40 nM incubated for 48 hrs by annexin V FITC and propidium iodide staining based flow cytometry; assay type: functional, cell-based; outline: as §5
SiHa [25] = test: Inhibition of colony formation in human SiHa cells at 80 nM incubated for 5 days by crystal violet staining based light microscopy; assay type: functional, cell-based; outline: as §1
MDA-MB-231 [26] = test: Induction of apoptosis in human MDA-MB-231 cells assessed as decrease in Bcl2 expression at 40 nM incubated for 48 hrs by Western blot analysis; assay type: functional, cell-based; outline: as §7
SiHa [27] = test: Induction of apoptosis in human SiHa cells assessed as decrease in Bcl2 expression at 80 nM incubated for 48 hrs by Western blot analysis; assay type: functional, cell-based; outline: as §2
HeLa [28] = test: Induction of apoptosis in human HeLa cells at 40 nM incubated for 48 hrs by annexin V FITC and propidium iodide staining based flow cytometry; assay type: functional, cell-based
Outline: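 Cells were treated for 48 h, stained with FITC Annexin V and PI, and analyzed by flow cytometry to count early and late apoptotic cells.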

SiHa [29] = test: Antiangiogenic activity against human SiHa cells xenografted in NOD/SCID BALB/c mouse assessed as reduction in CD31 expression at 40 mg/kg, po measured after 21 days by hematoxylin and eosin staining based immunohistochemistry; assay type: functional, organism-based; outline: as §4
[30] = molecular target: CDK4/Cyclin D3 (Homo sapiens) (UniProt P11802+P30281); test: Inhibition of recombinant full length human CDK4/Cyclin D3 using Rb-fragmen as substrate at 1 uM incubated for 40 mins by [gamma-33P]-ATP based radiometric assay relative to control; assay type: protein-complex assay
Outline: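 Kinase panel profiling at 1 μM performed by Eurofins KinaseProfiler; percent inhibition reported as mean of two independent experiments.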

HUVEC [31] = test: Antiproliferative activity against HUVEC cells assessed as reduction in cell viability at 40 nM measured upto 72 hrs by CCK8 assay; assay type: functional, cell-based; settings: Homo sapiens
Outline: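 HUVECs, 3×10³ cells/well, kept in 1640 medium with 10% FBS at 37°C and 5% CO₂. Cells were treated at 20 or 40 nM or vehicle, and viability was read by CCK-8 (absorbance 450 nm) at 0, 12, 24, 36, 48, 60 and 72 h. Five replicates per sample.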

CCN1CCN(Cc2ccc(Nc3ncc(F)c(-c4cc(F)c5nc(C)n(C(C)C)c5c4)n3)nc2)CC1 [ABEMACICLIB]
861 nM: IC50 (SiHa [9])
Non-Toxic: Activity [2]
403 nM: IC50 (HUVEC [13])
99%: inhibition [30]
768 nM: IC50 (HeLa [4])
145 nM: IC50 (T47D [15])
active: inhibition (HeLa [1]) | Activity (T47D [3]) | TGI (SiHa [5]) | inhibition (T47D [6]) | inhibition (SiHa [7]) | Activity (SiHa [8]) | Activity (HeLa [10]) | Activity (SiHa [11]) | Activity (HeLa [12]) | inhibition (T47D [14]) | inhibition (SiHa [16]) | Activity (T47D [17]) | inhibition (MDA-MB-231 [18]) | inhibition (MDA-MB-231 [19]) | Activity (T47D [20]) | Activity (MDA-MB-231 [22]) | inhibition (HeLa [23]) | Activity (MDA-MB-231 [24]) | inhibition (SiHa [25]) | Activity (MDA-MB-231 [26]) | Activity (SiHa [27]) | Activity (HeLa [28]) | inhibition (SiHa [29]) | inhibition (HUVEC [31])
62 nM: IC50 (MDA-MB-231 [21])
